ChEMBL document CHEMBL3124784, “Synthesis, in vitro antiplasmodial activity and cytotoxicity of a series of artemisinin-triazine hybrids and hybrid-dimers” (Eur J Med Chem, 2014)

Key:
[1] = Selectivity index, ratio of IC50 for CHO cells to IC50 for asexual erythrocytic stage of chloroquine-sensitive Plasmodium falciparum NF54; type: toxicity, cell-based; conditions: hamster; read-out: Ratio IC50
CHO = assay: Cytotoxicity against CHO cells after 48 hrs by MTT assay; type: cell-based; conditions: Cricetulus griseus
[2] = Resistance index, ratio of IC50 for asexual erythrocytic stage of chloroquine-resistant Plasmodium falciparum Dd2 to IC50 for asexual erythrocytic stage of chloroquine-sensitive Plasmodium falciparum NF54; type: functional
Plasmodium falciparum [3] = assay: Antiplasmodial activity against asexual erythrocytic stage of chloroquine-resistant Plasmodium falciparum Dd2 assessed as parasite growth inhibition after 48 hrs by lactate dehydrogenase assay; type: functional, organism-based; conditions: Dd2, 48 h
Summary of the method: (§1)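 pLDH assay (modified Makler method) on cultured parasites, 48 h exposure. Stocks 20 mg/mL in 100% DMSO, stored at −20 °C, diluted in complete medium on the day of analysis; suspensions tested if not fully dissolved. Two-fold serial dilutions over ten concentrations; references started at 1000 ng/mL. Full dose-response for IC50; triplicate on one occasion.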

Plasmodium falciparum [4] = assay: Antiplasmodial activity against asexual erythrocytic stage of chloroquine-sensitive Plasmodium falciparum NF54 assessed as parasite growth inhibition after 48 hrs by lactate dehydrogenase assay; type: functional, organism-based; conditions: NF54, 48 h; summary of the method: as §1
Plasmodium falciparum [5] = assay: Potency index, ratio of pyrimethamine IC50 to compound IC50 for asexual erythrocytic stage of chloroquine-sensitive Plasmodium falciparum NF54; type: functional
Plasmodium falciparum [6] = assay: Potency index, ratio of chloroquine IC50 to compound IC50 for asexual erythrocytic stage of chloroquine-sensitive Plasmodium falciparum NF54; type: functional

Structure (SMILES) | selectivity ratio [1] | IC50 (CHO) | Ratio IC50 [2] | IC50 (Plasmodium falciparum [3]) [nM] | IC50 (Plasmodium falciparum [4]) [nM] | Ratio IC50 (Plasmodium falciparum [5]) | Ratio IC50 (Plasmodium falciparum [6])
C[C@H]1[C@@H](O)O[C@@H]2O[C@@]3(C)CC[C@H]4[C@H](C)CC[C@@H]1[C@@]24OO3 [ARTENIMOL] | 162000 | 148000 nM | 9.7 | 8.8 | 0.9 |  | 
COc1ccc(Nc2nc(NCCNCCO[C@H]3O[C@@H]4O[C@@]5(C)CC[C@H]6[C@H](C)CC[C@@H]([C@H]3C)[C@@]46OO5)nc(N3CCOCC3)n2)cc1.O=C(O)C(=O)O | 81 | 3100 nM | 1.5 | 57.4 | 38.5 | <=6000 | 
CC[C@H]1CN2CCc3cc(OC)c(OC)cc3[C@@H]2C[C@@H]1C[C@H]1NCCc2cc(OC)c(OC)cc21 [EMETINE] |  | 100 nM |  |  |  |  | 
C[C@H]1[C@@H](OCCN(CCNc2nc(Nc3ccccc3)nc(N3CCOCC3)n2)CCO[C@H]2O[C@@H]3O[C@@]4(C)CC[C@H]5[C@H](C)CC[C@@H]([C@H]2C)[C@@]35OO4)O[C@@H]2O[C@@]3(C)CC[C@H]4[C@H](C)CC[C@@H]1[C@@]24OO3.O=C(O)C(=O)O | > 13500 | > 100 µg/mL | 1.3 | 10.2 | 7.9 | <=6000 | 
C[C@H]1[C@@H](OCCNCCNc2nc(N3CCCCC3)nc(N3CCCCC3)n2)O[C@@H]2O[C@@]3(C)CC[C@H]4[C@H](C)CC[C@@H]1[C@@]24OO3.O=C(O)C(=O)O | 150 | 3100 nM | 2.3 | 47.5 | 20.6 | <=6000 | 
CCc1nc(N)nc(N)c1-c1ccc(Cl)cc1 [PYRIMETHAMINE] |  | 271000 nM |  | 60700 | 33000 |  | 
COc1ccc(Nc2nc(NCCNCCO[C@H]3O[C@@H]4O[C@@]5(C)CC[C@H]6[C@H](C)CC[C@@H]([C@H]3C)[C@@]46OO5)nc(NCCN(C(C)C)C(C)C)n2)cc1.O=C(O)C(=O)O | 23 | 900 nM | 1.9 | 74.7 | 39.1 | <=6000 | 
C[C@H]1[C@@H](OCCNCCNc2nc(Nc3ccccc3)nc(Nc3ccccc3)n2)O[C@@H]2O[C@@]3(C)CC[C@H]4[C@H](C)CC[C@@H]1[C@@]24OO3.O=C(O)C(=O)O | 588 | 16000 nM | 2.2 | 59.1 | 27.2 | <=6000 | 
C[C@H]1[C@H](OC(=O)CCC(=O)O)O[C@@H]2O[C@@]3(C)CC[C@H]4[C@H](C)CC[C@@H]1[C@@]24OO3 [ARTESUNATE] |  |  |  | 8.1 | < 5.2 |  | 
COc1ccc(Nc2nc(NCCN(CCO[C@H]3O[C@@H]4O[C@@]5(C)CC[C@H]6[C@H](C)CC[C@@H]([C@H]3C)[C@@]46OO5)CCO[C@H]3O[C@@H]4O[C@@]5(C)CC[C@H]6[C@H](C)CC[C@@H]([C@H]3C)[C@@]46OO5)nc(N3CCOCC3)n2)cc1.O=C(O)C(=O)O | 35 | 900 nM | 1.4 | 35.9 | 25.8 | <=6000 | 
COc1ccc(Nc2nc(NCCNCCO[C@H]3O[C@@H]4O[C@@]5(C)CC[C@H]6[C@H](C)CC[C@@H]([C@H]3C)[C@@]46OO5)nc(Nc3ccccc3)n2)cc1.O=C(O)C(=O)O | > 5050 | > 100 µg/mL | 1.5 | 28.8 | 19.8 | <=6000 | 
COc1ccc(Nc2nc(NCCNCCO[C@H]3O[C@@H]4O[C@@]5(C)CC[C@H]6[C@H](C)CC[C@@H]([C@H]3C)[C@@]46OO5)nc(N3CCCCC3)n2)cc1.O=C(O)C(=O)O | 105 | 3000 nM | 1.7 | 46.3 | 28 | <=6000 | 
C[C@H]1[C@@H](OCCNCCNc2nc(N3CCOCC3)nc(N3CCOCC3)n2)O[C@@H]2O[C@@]3(C)CC[C@H]4[C@H](C)CC[C@@H]1[C@@]24OO3.O=C(O)C(=O)O | 160 | 3100 nM | 4.4 | 85 | 19.3 | <=6000 | 
COc1ccc(Nc2nc(NCCN(CCO[C@H]3O[C@@H]4O[C@@]5(C)CC[C@H]6[C@H](C)CC[C@@H]([C@H]3C)[C@@]46OO5)CCO[C@H]3O[C@@H]4O[C@@]5(C)CC[C@H]6[C@H](C)CC[C@@H]([C@H]3C)[C@@]46OO5)nc(Nc3ccc(OC)cc3)n2)cc1.O=C(O)C(=O)O | > 18200 | > 100 µg/mL | 1.9 | 10.6 | 5.5 | <=6000 | 2
COc1ccc(Nc2nc(NCCN(CCO[C@H]3O[C@@H]4O[C@@]5(C)CC[C@H]6[C@H](C)CC[C@@H]([C@H]3C)[C@@]46OO5)CCO[C@H]3O[C@@H]4O[C@@]5(C)CC[C@H]6[C@H](C)CC[C@@H]([C@H]3C)[C@@]46OO5)nc(N3CCCCC3)n2)cc1.O=C(O)C(=O)O | 1470 | 17000 nM | 1.2 | 13.6 | 11.6 | <=6000 | 
COc1ccc(Nc2nc(NCCN(CCO[C@H]3O[C@@H]4O[C@@]5(C)CC[C@H]6[C@H](C)CC[C@@H]([C@H]3C)[C@@]46OO5)CCO[C@H]3O[C@@H]4O[C@@]5(C)CC[C@H]6[C@H](C)CC[C@@H]([C@H]3C)[C@@]46OO5)nc(NCCN(C(C)C)C(C)C)n2)cc1.O=C(O)C(=O)O | > 3080 | > 100 µg/mL | 1 | 33.1 | 31.8 | <=6000 | 
C[C@H]1[C@@H](OCCN(CCNc2nc(Nc3ccccc3)nc(Nc3ccccc3)n2)CCO[C@H]2O[C@@H]3O[C@@]4(C)CC[C@H]5[C@H](C)CC[C@@H]([C@H]2C)[C@@]35OO4)O[C@@H]2O[C@@]3(C)CC[C@H]4[C@H](C)CC[C@@H]1[C@@]24OO3.O=C(O)C(=O)O | 54 | 700 nM | 0.8 | 10.3 | 12.9 | <=6000 | 
